Activity calls are given as the source filed them. Unless noted, no stated cut-off is given here; in the data, active means inhibition above about 30%; inactive means the rest.
Experiments:
[1] = Her2 expression decrease, cell viability multiplex – SKBR3 breast tumor cells, AlphaScreen, ATP viability, primary screen (AID 461;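 active means Her2 level under about 52% in both replicate screens, with viability over 70% of control, limit read from the data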;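 on Her2 level: lower value means less Her2 protein in the cells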;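 on viability: percent of carrier control wells set as 100% viability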); settings: SKBR3 Her2 protein level, 18-24 h, measured here: SKBR3 viability, ATP luminescence, at 10 µM
[2] = molecular target: Receptor tyrosine-protein kinase erbB-2 (Homo sapiens) (UniProt P04626); experiment: as above; settings: 18-24 h, at 10 µM, stronger effect = lower value
Sequence of Receptor tyrosine-protein kinase erbB-2 (Homo sapiens) (P04626 whole entry, looked up): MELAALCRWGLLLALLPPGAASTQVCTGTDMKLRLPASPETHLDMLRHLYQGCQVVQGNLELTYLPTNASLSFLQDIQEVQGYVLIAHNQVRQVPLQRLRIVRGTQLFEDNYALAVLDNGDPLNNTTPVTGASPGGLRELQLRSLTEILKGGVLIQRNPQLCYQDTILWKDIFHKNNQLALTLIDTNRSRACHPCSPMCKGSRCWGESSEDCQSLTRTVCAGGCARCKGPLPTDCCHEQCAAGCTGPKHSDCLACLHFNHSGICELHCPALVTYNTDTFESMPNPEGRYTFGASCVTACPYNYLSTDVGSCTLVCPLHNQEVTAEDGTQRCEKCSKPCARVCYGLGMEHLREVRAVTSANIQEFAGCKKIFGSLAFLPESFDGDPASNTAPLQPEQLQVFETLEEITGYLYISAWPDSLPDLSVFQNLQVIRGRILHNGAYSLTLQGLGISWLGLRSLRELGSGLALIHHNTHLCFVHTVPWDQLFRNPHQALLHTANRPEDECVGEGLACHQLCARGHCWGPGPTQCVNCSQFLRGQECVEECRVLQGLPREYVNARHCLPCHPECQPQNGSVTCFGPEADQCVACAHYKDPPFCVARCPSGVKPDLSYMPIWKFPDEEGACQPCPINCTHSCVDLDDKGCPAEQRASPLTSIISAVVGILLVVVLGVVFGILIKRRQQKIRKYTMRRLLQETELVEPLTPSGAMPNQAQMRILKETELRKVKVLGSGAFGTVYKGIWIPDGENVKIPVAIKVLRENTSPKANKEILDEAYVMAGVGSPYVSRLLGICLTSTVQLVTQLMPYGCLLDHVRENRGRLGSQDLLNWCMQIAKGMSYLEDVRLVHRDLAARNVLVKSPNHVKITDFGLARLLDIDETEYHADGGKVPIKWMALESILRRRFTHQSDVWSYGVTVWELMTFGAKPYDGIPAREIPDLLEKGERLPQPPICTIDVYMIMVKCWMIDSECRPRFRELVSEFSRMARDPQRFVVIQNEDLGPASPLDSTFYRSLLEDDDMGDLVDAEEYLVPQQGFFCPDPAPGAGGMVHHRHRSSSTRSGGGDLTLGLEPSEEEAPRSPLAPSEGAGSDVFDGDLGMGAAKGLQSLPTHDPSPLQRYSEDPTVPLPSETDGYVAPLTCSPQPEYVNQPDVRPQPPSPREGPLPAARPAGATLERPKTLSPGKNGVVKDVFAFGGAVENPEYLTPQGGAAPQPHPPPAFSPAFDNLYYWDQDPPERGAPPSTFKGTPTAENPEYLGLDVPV

[3] = reduced viability of SK-BR-3 breast cancer cells – cell-based, 24 h, human, pilot screen (AID 572;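 active means viability at or below 10% of carrier control in both of two separate runs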;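 further: compound exposure lasted between 18 and 24 h rather than exactly 24 h; 100% = carrier-treated control wells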); settings: SK-BR-3 viability, CellTiter-Glo luminescence, at 10 µM, stronger effect = lower value
[4] = HUVEC growth inhibition – cell-based, human, primary screen (AID 575;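 active means viability at or below 30% in both replicate assays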;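 further: 100% = median of untreated cell wells with 0.1% DMSO on each plate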); settings: HUVEC proliferation, CellTiter-Glo luminescence, 72 h; at 10 µM; stronger effect = lower value
In short: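 System: primary human umbilical vein endothelial cells; Quantity: 1250 endothelial cells in each well; Buffer or medium: supplemented EBM, 2% fetal bovine serum; Doses: one dose, 10 µM final, 0.1% DMSO; Incubation: 72 h compound incubation; Technique: ATP-based CellTiter-Glo luminescent read; Evaluation: percent of median DMSO-control luminescence; Controls: vehicle and MePR control wells.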

[5] = H69AR cell proliferation blockers – human, duplicate replicates, primary screen (AID 580;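 active means viability at or under a set limit in both replicates, limit being median viability minus 3 SD, cut at about 48% in these data, passing the limit was not always enough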;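 further: 100% = mean luminescence of untreated wells and 0% = no signal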); settings: H69AR lung tumor cells viability, ATP luminescence, 72 h; at 10 µM; stronger effect = lower value
[6] = MRP1 drug-resistance reversers in H69AR cells – cell-based, doxorubicin co-treatment, pilot screen (AID 601;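 active means viability loss from added drug above about 55%, and viability with drug at most 40%, in both replicates, limit read from the data, passing the limit was not always enough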); settings: CellTiter-Glo, 72 h, at 10 µM; for differential viability (reversal): stronger effect = higher value
[7] = yeast transport mutant growth inhibition pilot in 384-well plates, post-Golgi transport modulator project (AID 636; in the data active means inhibition above about 31%); settings: absorbance 615 nm, about 18 h, stronger effect = higher value
[8] = growth suppression of yeast trafficking mutant, preliminary HTS, modulators of trafficking downstream of Golgi apparatus project, 1536-format plate, OD 615 nm (AID 637); settings: yeast transport mutant growth, absorbance 615 nm, 18 h; stronger effect = higher value
[9] = H69AR cells + 2 uM doxorubicin, measured here: viability with 2 uM doxorubicin, stronger effect = lower value
[10] = H69AR cells, compound alone cytotoxicity

| Structure (SMILES) | viability [1] | Her2 level [2] | viability [3] | viability [4] | viability [5] | differential viability (reversal) ([6]; H69AR cells + 2 uM doxorubicin) | viability [6, 9] | viability [6, 10] | inhibition [7] | inhibition [8] |
| --- | --- | --- | --- | --- | --- | --- | --- | --- | --- | --- |
| O=C(OCCN1C(=O)c2ccccc2C1=O)c1ccc(S(=O)(=O)N2CCCCCC2)cc1 | 114% | 76.5% (inactive) | 114% (inactive) | 78.5% (inactive) | 105% (inactive) | 17.6% (inactive) | 87.6% | 105% | -6.22% (inactive) | 1.11% (inactive) |
| N=c1c(C(=O)NCc2ccc(F)cc2)cc2c(=O)n3ccccc3nc2n1CCCN1CCOCC1 | 95% | 74.5% (inactive) | 95% (inactive) | 82.8% (inactive) | 76.6% (inactive) | -8.96% (inactive) | 85.6% | 76.6% | 0.78% (inactive) | 10.8% (inactive) |
| COc1ccc(CCn2c(=N)c(C#N)cc3c(=O)n4ccccc4nc32)cc1 | 95% | 84.5% (inactive) | 95% (inactive) | 79.7% (inactive) | 65.2% (inactive) | 2.31% (inactive) | 62.9% | 65.2% | -8.78% (inactive) | 5.17% (inactive) |
| CCN(CC)S(=O)(=O)c1cccc2c(N(C)C)cccc12 | 99.5% | 112% (inactive) | 99.5% (inactive) | 107% (inactive) | 93.3% (inactive) | 4.14% (inactive) | 89.2% | 93.3% | -4.93% (inactive) | -4.52% (inactive) |
| COC(=O)C1=CN(C(C)C)C=C(C(=O)OC)C1c1cc2c(cc1Br)OCO2 | 92.5% | 87.5% (inactive) | 92.5% (inactive) | 74% (inactive) | 85.4% (inactive) | 9.5% (inactive) | 75.9% | 85.4% | -1.47% (inactive) | -4.29% (inactive) |
| O=C(NCC1CCCO1)C1CCN(c2ccc(S(=O)(=O)N3CCCC3)cc2)CC1 (stereo not given) | 115% | 112% (inactive) | 115% (inactive) | 99.2% (inactive) | 80% (inactive) | -6.02% (inactive) | 86% | 80% | -5.45% (inactive) | -1.5% (inactive) |
| O=C(NCCCn1ccnc1)c1csc2ccccc12 | 84.5% | 89.5% (inactive) | 84.5% (inactive) | 95.4% (inactive) | 97.5% (inactive) | 11.9% (inactive) | 85.6% | 97.5% | -3.03% (inactive) | 3.67% (inactive) |
| Cc1ccc(-c2c3c(=O)n(C)c(=O)n(C)c3cn2CCCN2CCOCC2)cc1 | 144% | 102% (inactive) | 144% (inactive) | 103% (inactive) | 77.8% (inactive) | -4.19% (inactive) | 82% | 77.8% | -7.5% (inactive) | -0.95% (inactive) |
| O=C(CSc1nnc2scc(-c3ccccc3)n12)N1CCN(Cc2ccccc2)CC1 | 89% | 97.5% (inactive) | 89% (inactive) | 103% (inactive) | 78.5% (inactive) | 8.52% (inactive) | 70% | 78.5% | -5.66% (inactive) | -0.32% (inactive) |
| COCCNc1oc(-c2ccc(C)cc2)nc1C#N | 102% | 81% (inactive) | 102% (inactive) | 113% (inactive) | 85.9% (inactive) | 8.44% (inactive) | 77.5% | 85.9% | -4.46% (inactive) | 3.33% (inactive) |
| CSCCC(NS(=O)(=O)c1ccc2c(c1)oc(=O)n2C)C(=O)NC1CCCCC1 (stereo not given) | 91% | 110% (inactive) | 91% (inactive) | 87.4% (inactive) | 103% (inactive) | 12.6% (inactive) | 90.1% | 103% | 0.9% (inactive) | -3.17% (inactive) |
| CCOC(=O)N1CCN(C(=O)COc2ccc(S(=O)(=O)NC3CCCCC3)cc2C)CC1 | 112% | 110% (inactive) | 112% (inactive) | 80.9% (inactive) | 98.9% (inactive) | 0.31% (inactive) | 98.5% | 98.9% | -0.4% (inactive) | -1.31% (inactive) |
| Cc1oc(-c2ccccc2F)nc1CS(=O)(=O)CC(=O)N1CCN(Cc2ccccc2)CC1 | 77.5% | 91.5% (inactive) | 77.5% (inactive) | 102% (inactive) | 90.2% (inactive) | -1.19% (inactive) | 91.4% | 90.2% | -3.07% (inactive) | -0.98% (inactive) |
| COCCn1nnnc1CN(Cc1cccnc1)Cc1cc2cc(OC)ccc2[nH]c1=O | 91% | 75% (inactive) | 91% (inactive) | 98.6% (inactive) | 88.3% (inactive) | 8.82% (inactive) | 79.5% | 88.3% | -7.07% (inactive) | 4.26% (inactive) |
| Cc1c(Br)c(C(F)(F)F)nn1CC(=O)NCCN1CCOCC1 | 122% | 100% (inactive) | 122% (inactive) | 108% (inactive) | 96.6% (inactive) | 10.3% (inactive) | 86.3% | 96.6% | -6.27% (inactive) | 2.1% (inactive) |
| CCN(Cc1nc2ccccc2c(=O)[nH]1)Cc1cc(=O)oc2cc(C)c(C)cc12 | 107% | 102% (inactive) | 107% (inactive) | 63% (inactive) | 62.9% (inactive) | 21% (inactive) | 42% | 62.9% | -4.68% (inactive) | -1.67% (inactive) |
| O=C(Nc1ccc2c(c1)OCO2)c1cncc(Br)c1 | 108% | 77% (inactive) | 108% (inactive) | 82% (inactive) | 92.6% (inactive) | 2.14% (inactive) | 90.5% | 92.6% | -4.27% (inactive) | 5.25% (inactive) |
| CCC(c1nnnn1Cc1ccco1)N(CCc1ccccc1)Cc1cc2cccc(C)c2[nH]c1=O (stereo not given) | 105% | 77.5% (inactive) | 105% (inactive) | 69.2% (inactive) | 62.9% (inactive) | -3.2% (inactive) | 66.1% | 62.9% | -5% (inactive) | -2.67% (inactive) |
| COc1cc(C2C(C#N)=C(N)Oc3cc(N)ccc32)cc(OC)c1OC (stereo not given) | 91.5% | 75% (inactive) | 91.5% (inactive) | 42.1% (inactive) | 32.3% (active) | -28.8% (inactive) | 61.1% | 32.3% | -4% (inactive) | 8.03% (inactive) |
| COc1ccc(CCNC(=O)CSc2nncn2N)cc1OC | 93.5% | 80.5% (inactive) | 93.5% (inactive) | 109% (inactive) | 96.4% (inactive) | 8% (inactive) | 88.4% | 96.4% | -2.11% (inactive) | -3.5% (inactive) |
| CNC(=O)CN(c1cc(C)ccc1OC)S(=O)(=O)c1ccc(C)cc1 | 93% | 113% (inactive) | 93% (inactive) | 108% (inactive) | 103% (inactive) | 2.79% (inactive) | 100% | 103% | -2.93% (inactive) | -7.58% (inactive) |
| COc1ccc(C(=O)N(Cc2ccco2)C(C(=O)NC2CCCC2)c2ccc(O)cc2)cc1OC (stereo not given) | 77.5% | 85% (inactive) | 77.5% (inactive) | 76.8% (inactive) | 78.8% (inactive) | -1.66% (inactive) | 80.4% | 78.8% | -1.32% (inactive) | -8% (inactive) |
| Cc1cc2c(c(=O)n1CCc1ccccc1)C(C(C)C)C(C#N)=C(N)O2 (stereo not given) | 95% | 87% (inactive) | 95% (inactive) | 93.9% (inactive) | 83.5% (inactive) | -9.34% (inactive) | 92.8% | 83.5% | -4.87% (inactive) | 2.79% (inactive) |
| CCc1[nH]nc2c1C(c1ccncc1)C(C#N)=C(N)O2 (stereo not given) | 108% | 112% (inactive) | 108% (inactive) | 106% (inactive) | 95.9% (inactive) | -3.88% (inactive) | 99.8% | 95.9% | -4.46% (inactive) | -4.92% (inactive) |
| COC(=O)C(NC(C)=O)(Nc1ccccn1)C(F)(F)F (stereo not given) | 98% | 78% (inactive) | 98% (inactive) | 105% (inactive) | 89% (inactive) | -5.41% (inactive) | 94.4% | 89% | -1.97% (inactive) | -7.64% (inactive) |
| CCCS(=O)(=O)NCCc1cc2cc(C)c(C)cc2[nH]c1=O | 106% | 90% (inactive) | 106% (inactive) | 101% (inactive) | 96.3% (inactive) | 8.55% (inactive) | 87.7% | 96.3% | -8.22% (inactive) | -0.63% (inactive) |
| Cc1nc(-c2cccc(N)c2)cs1 | 103% | 94.5% (inactive) | 103% (inactive) | 84.3% (inactive) | 103% (inactive) | 6.14% (inactive) | 96.8% | 103% | -1.33% (inactive) | -2.3% (inactive) |
| Cc1nc2nc(SCC(=O)NCc3ccco3)nn2c(C)c1Cc1ccccc1 | 83% | 108% (inactive) | 83% (inactive) | 97.3% (inactive) | 75.2% (inactive) | -2% (inactive) | 77.2% | 75.2% | -5.27% (inactive) | -3% (inactive) |
| O=C(CN1C(=O)NC2(CCCCCC2)C1=O)N1CCC(Cc2ccccc2)CC1 | 87% | 94.5% (inactive) | 87% (inactive) | 77.2% (inactive) | 86.7% (inactive) | -4.21% (inactive) | 90.9% | 86.7% | -5.33% (inactive) | 2.46% (inactive) |
| Cc1ncoc1C(=O)Nc1ccccc1C(N)=O | 104% | 101% (inactive) | 104% (inactive) | 106% (inactive) | 102% (inactive) | 16.3% (inactive) | 85.5% | 102% | -6.08% (inactive) | -1% (inactive) |

Source: PubChem BioAssay
